Values after ≈ are worked out from the molar mass of the structure shown. Active and inactive are the calls of the source. The calls are words filed in the database; no cut-off is given here.
What was measured:
SK-OV-3 [1] = assay: Induction of reactive oxygen species formation in human SKOV3 cells at 20 uM in absence of light by CM-H2DCFDA probe-based confocal microscopic method; type: cell-based; settings: sk-ov-3, 20 µM
SK-OV-3 [2] = assay: Induction of necrosis in human SKOV3 cells at 20 uM in presence of 200 J/cm'2 light by propidium iodide staining-based flow cytometric method (reference value: 7.45%); type: functional
Method in brief: (§1)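 Unfixed SKOV-3 cells given 20 μM compound, with or without light (600-720 nm, 200 J/cm2). Harvested, PBS-washed, stained with propidium iodide (10 μg/mL) for 20 min. PI-positive membrane-damaged fraction measured by flow cytometry.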

[3] = Drug uptake in mitochondria of human SKOV3 cells at 20 uM after 1 hr in presence of 200 J/cm'2 light by MitoTracker Red probe/Hoechst 33342 staining-based confocal microscopic method; type: ADME; settings: sk-ov-3, 1 h
MDA-MB-231 = assay: Phototoxicity against human MDA-MB-231 cells assessed as decrease in cell viability after 24 hrs in presence of 200 J/cm'2 light by MTT assay; type: functional, cell-based; settings: MDA-MB-231, light or radiation study
Method in brief: (§2)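 Cell lines given varied compound concentrations, then irradiated (600-750 nm source, 200 J/cm2 at 50 mW/cm2) or kept dark. Viability by MTT at 24 h after treatment; IC50 from the dose-response. Three independent experiments averaged.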

SK-OV-3 [4] = assay: Cell cycle arrest in human SKOV3 cells assessed as accumulation at sub-G1 phase at 20 uM after 24 hrs in presence of 200 J/cm'2 light by propidium iodide staining-based flow cytometric method (reference value: 7%); type: functional
Mus musculus [5] = assay: Toxicity in FoxN1 nude mouse xenografted with human SKOV3 cells assessed as effect on heart morphology at 20 mg/kg, iv measured on day 14 in presence of 100 J/cm'2 light by hematoxylin-and-eosin staining-based assay; type: organism-based; settings: in vivo
Method in brief: (§3)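 3-4 million SKOV-3 cells injected subcutaneously into the flank of 6-8 week old FoxN1 nude mice (20-25 g). At tumour volumes of about 100-150 mm3, randomised into four groups of six: untreated, light only, compound only, and compound plus light. Compound given iv at 20 mg/Kg in physiological saline. Irradiation 24 h later at 100 J/cm2, 100 mW/cm2, 600-750 nm source, under ip ketamine (60 mg/Kg)/xylazine (8 mg/Kg). Tumour volume by calipers, V=LW2/2, followed over two weeks. Tissues processed for H&E histology.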

SK-OV-3 [6] = assay: Induction of reactive oxygen species formation in human SKOV3 cells at 20 uM in presence of 200 J/cm'2 light by CM-H2DCFDA probe-based confocal microscopic method; type: functional, cell-based
IMR-32 = assay: Phototoxicity against human IMR32 cells assessed as decrease in cell viability after 24 hrs in presence of 200 J/cm'2 light by MTT assay; type: functional, cell-based; settings: IMR-32, light or radiation study; method in brief: as §2
SK-OV-3 [7] = assay: Disruption of mitochondrial membrane potential in human SKOV3 cells at 20 uM in presence of 200 J/cm'2 light by MitoTracker Red probe/Hoechst 33342 staining-based confocal microscopic method; type: functional, cell-based
Method in brief: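 Control SKOV-3 cells and cells after photodynamic treatment (20 μM compound, 600-720 nm, 200 J/cm2) loaded with 200 nM MitoTracker Red CMXRos, 30 min at 37 °C. Formaldehyde-fixed, nuclear counterstain, confocal microscopy.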

SK-OV-3 [8] = assay: Antitumor activity against human SKOV3 cells xenografted in FoxN1 nude mouse assessed as elimination of neoplastic cells in tumor at 20 mg/kg, iv measured on day 14 in presence of 100 J/cm'2 light by hematoxylin-and-eosin staining-based assay; type: functional, organism-based; method in brief: as §3
[9] = Photostability of compound; type: physicochemical
SK-OV-3 [10] = assay: Induction of necrosis in human SKOV3 cells at 20 uM in absence of light by propidium iodide staining-based flow cytometric method (reference value: 7.03%); type: cell-based; settings: sk-ov-3, 20 µM; method in brief: as §1
[11] = Drug uptake in fibrous tissue cells of FoxN1 nude mouse xenografted with human SKOV3 cells at 20 mg/kg administered intratumorally measured at 12 hrs by fluorescence microscopic method; type: ADME, organism-based; settings: in vivo, other
Method in brief: (§4)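 Compound injected intratumorally into SKOV-3 xenograft-bearing nude mice. Tumours biopsied 12 h after administration, then sectioned. Sections DAPI-counterstained and examined for red compound fluorescence by fluorescence microscopy.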

MCF7 = assay: Phototoxicity against human MCF7 cells assessed as decrease in cell viability after 24 hrs in presence of 200 J/cm'2 light by MTT assay; type: functional, cell-based; settings: MCF7, light or radiation study; method in brief: as §2
SK-OV-3 [12] = assay: Antitumor activity against human SKOV3 cells xenografted in FoxN1 nude mouse assessed as disappearance of scar at site of tumor at 20 mg/kg, iv measured up to day 14 in presence of 100 J/cm'2 light; type: functional, organism-based; method in brief: as §3
[13] = Dark toxicity in human SKOV3 cells assessed as alteration in cell morphology by phase-contrast microscopic method; type: cell-based; settings: sk-ov-3
Method in brief: (§5)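 SKOV-3 cells given compound, kept dark or irradiated (200 J/cm2, 50 mW/cm2). Morphology examined by phase-contrast microscopy (100X).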

[14] = Solubility in 25% aqueous ethanolic medium at 25 degC after 24 hrs by UV-VIS spectrometric method; type: physicochemical
Mus musculus [15] = assay: Toxicity in FoxN1 nude mouse xenografted with human SKOV3 cells assessed as effect on lung morphology at 20 mg/kg, iv measured on day 14 in presence of 100 J/cm'2 light by hematoxylin-and-eosin staining-based assay; type: organism-based; settings: in vivo; method in brief: as §3
SK-OV-3 [16] = assay: Antitumor activity against human SKOV3 cells xenografted in FoxN1 nude mouse assessed as decrease in tumor volume at 20 mg/kg, iv measured up to day 14 in presence of 100 J/cm'2 light; type: functional, organism-based; method in brief: as §3
[17] = Drug uptake in stromal cells of FoxN1 nude mouse xenografted with human SKOV3 cells at 20 mg/kg administered intratumorally measured at 12 hrs by fluorescence microscopic method; type: ADME, organism-based; settings: in vivo, other; method in brief: as §4
SK-OV-3 [18] = assay: Induction of reactive oxygen species formation in human SKOV3 cells at 20 uM in presence of 200 J/cm'2 light by CM-H2DCFDA probe-based flow cytometric method (reference value: <1%); type: functional
Mus musculus [19] = assay: Toxicity in FoxN1 nude mouse xenografted with human SKOV3 cells assessed as effect on kidney morphology at 20 mg/kg, iv measured on day 14 in presence of 100 J/cm'2 light by hematoxylin-and-eosin staining-based assay; type: organism-based; settings: in vivo; method in brief: as §3
[20] = Drug uptake in human SKOV3 cells at 20 uM after 1 hr in presence of 200 J/cm'2 light by Hoechst 33342 staining-based confocal microscopic method; type: ADME, cell-based; settings: sk-ov-3, 1 h
Method in brief: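 SKOV-3 cells on chambered glass slides incubated with 20 μM compound for 1 h. Rinsed with PBS, stained with Hoechst 33342 (1 μg/mL), imaged by confocal microscopy.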

Mus musculus [21] = assay: Toxicity in FoxN1 nude mouse xenografted with human SKOV3 cells assessed as effect on liver morphology at 20 mg/kg, iv measured on day 14 in presence of 100 J/cm'2 light by hematoxylin-and-eosin staining-based assay; type: organism-based; settings: in vivo; method in brief: as §3
Mus musculus [22] = assay: Toxicity in FoxN1 nude mouse xenografted with human SKOV3 cells assessed as effect on spleen morphology at 20 mg/kg, iv measured on day 14 in presence of 100 J/cm'2 light by hematoxylin-and-eosin staining-based assay; type: organism-based; settings: in vivo; method in brief: as §3
[23] = Induction of singlet oxygen generation in methanol at 3 uM in presence of light by DPBF-based chemical trapping method; type: functional
Homo sapiens [24] = species: Homo sapiens; assay: Binding affinity to F-actin in human SKOV3 cells at 20 uM after 1 hr in presence of 200 J/cm'2 light by TRITC labeled phalloidin/DAPI staining-based confocal microscopic method
SK-OV-3 [25] = assay: Phototoxicity against human SKOV3 cells assessed as decrease in cell viability after 24 hrs in presence of 200 J/cm'2 light by MTT assay; type: functional, cell-based; method in brief: as §2
[26] = Drug uptake in neoplastic tumor of FoxN1 nude mouse xenografted with human SKOV3 cells at 20 mg/kg administered intratumorally measured at 12 hrs by fluorescence microscopic method; type: ADME, organism-based, Neoplasm; settings: in vivo, other; method in brief: as §4
SK-OV-3 [27] = assay: Cell cycle arrest in human SKOV3 cells assessed as accumulation at sub-G1 phase at 20 uM after 12 hrs in presence of 200 J/cm'2 light by propidium iodide staining-based flow cytometric method (reference value: 7%); type: functional
Mus musculus [28] = assay: Toxicity in FoxN1 nude mouse xenografted with human SKOV3 cells assessed as effect on skin around peritumoral area at 20 mg/kg, iv measured up to day 14 in presence of 100 J/cm'2 light; type: organism-based; settings: in vivo; method in brief: as §3
SK-OV-3 [29] = assay: Cell cycle arrest in human SKOV3 cells assessed as accumulation at sub-G1 phase at 20 uM after 12 hrs in absence of light by propidium iodide staining-based flow cytometric method (reference value: 2.2%); settings: sk-ov-3, 12 h
SK-OV-3 [30] = assay: Phototoxicity in human SKOV3 cells assessed as alteration in cell morphology in presence of 200 J/cm'2 light by phase-contrast microscopic method; type: functional, cell-based; method in brief: as §5
Homo sapiens [31] = species: Homo sapiens; assay: Disruption of F-actin organization in human SKOV3 cells at 20 uM in presence of 200 J/cm'2 light by TRITC labeled phalloidin/DAPI staining-based confocal microscopic method; type: cell-based
Method in brief: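 SKOV-3 cells on coverslips: untreated, 20 μM compound in the dark, or 20 μM compound plus irradiation (600-720 nm, 200 J/cm2). Fixed in 4% paraformaldehyde/PBS, permeabilised with 0.1% Triton X-100, stained with TRITC-phalloidin (1:50, 1 h). DAPI counterstain, confocal imaging.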

## Oc1ccc(-c2c3nc(c(-c4ccc(O)c(O)c4)c4ccc([nH]4)c(-c4ccc(O)c(O)c4)c4nc(c(-c5ccc(O)c(O)c5)c5ccc2[nH]5)CC4)C=C3)cc1O
SK-OV-3 [1]
  Activity: Non-Toxic
SK-OV-3 [2]
  Activity: 79.48%
[3]
  Drug uptake: Active
MDA-MB-231
  IC50: 6.1 µM
SK-OV-3 [4]
  Activity: 76.7%
Mus musculus [5]
  Activity: Non-Toxic
SK-OV-3 [6]
  Activity: Active
IMR-32
  IC50: 3.5 µM
SK-OV-3 [7]
  Activity: Active
SK-OV-3 [8]
  Activity: Active
[9]
  Stability: Stable
SK-OV-3 [10]
  Activity: 8.98%
[11]
  Drug uptake: Not Active
MCF7
  IC50: 4.4 µM
SK-OV-3 [12]
  Activity: Active
[13]
  Activity: Non-Toxic
[14]
  solubility at 24 h: 3640 µM (≈ 2710 µg/mL)
Mus musculus [15]
  Activity: Non-Toxic
SK-OV-3 [16]
  Activity: Active
[17]
  Drug uptake: Not Active
SK-OV-3 [18]
  Activity: 73%
Mus musculus [19]
  Activity: Non-Toxic
[20]
  Drug uptake: Active
Mus musculus [21]
  Activity: Non-Toxic
Mus musculus [22]
  Activity: Non-Toxic
[23]
  Activity: 80%
Homo sapiens [24]
  Activity: Active
SK-OV-3 [25]
  Activity: Dose-dependent effect
SK-OV-3 [25]; SK-OV-3, light or radiation study
  IC50: 11.2 µM
[26]
  Drug uptake: Active
SK-OV-3 [27]
  Activity: 59.6%
Mus musculus [28]
  Activity: Non-Toxic
SK-OV-3 [29]
  Activity: 1%
SK-OV-3 [30]
  Activity: Active
Homo sapiens [31]
  Activity: Active

## Oc1cccc(-c2c3nc(c(-c4cccc(O)c4)c4ccc([nH]4)c(-c4cccc(O)c4)c4nc(c(-c5cccc(O)c5)c5ccc2[nH]5)CC4)C=C3)c1 [TEMOPORFIN]
[14]
  solubility at 24 h: 600 µM (≈ 408 µg/mL)

— ChEMBL document CHEMBL4184338, “In Vitro and In Vivo Demonstration of Human-Ovarian-Cancer Necrosis through a Water-Soluble and Near-Infrared-Absorbing Chlorin” (J Med Chem, 2018)
